Legend:
[1] = test system: Xeroderma Pigmentosum Group A protein (XPA); test: XPA DNA binding in an ELISA format; conditions: data not shown
H460 cells [2] = test: Combination index analysis with cisplatin or etoposide; format: cell-based; conditions: H460, 48 hours, all fractions of cells affected
Procedure, shortened: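 H460 cells plated at 1 × 10⁴ cells/cm² for 24 h, then treated concurrently with increasing concentrations of cisplatin or etoposide plus test compound (DMSO stock) for 48 h. Adherent and non-adherent cells were collected and stained with annexin V-FITC/PI, then read by flow cytometry. The combination index was derived by Chou–Talalay analysis across fractions of cells affected.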

[3] = test system: peripheral blood mononuclear cells (PBMCs); test: Cytotoxicity in freshly isolated PBMCs; format: cell-based; conditions: freshly isolated non-cancerous cells, data not shown
H460 NSCLC cell line = test: Annexin V/PI flow cytometry cell viability; format: cell-based; conditions: H460, increasing concentrations, 48 hours
[4] = test system: RPA foci / DNA-PKcs phosphorylation; test: Etoposide-induced RPA foci and DNA-PKcs serine 2056 phosphorylation; format: cell-based; conditions: co-treatment with etoposide
H460 cells [5] = test: Cell cycle distribution; format: cell-based
Procedure, shortened: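 H460 cells arrested with 0.8 µg/mL nocodazole for 12 h, washed, then given vehicle or 100 µM test compound for 4, 8 or 12 h; asynchronous cells treated 3 h. 10 µM BrdU added for final 2 h (released) or final hour (asynchronous). Fixed in 70% EtOH; PI 1 µg/mL with RNaseA; DNA denatured in 2 M HCl; anti-BrdU then AlexaFluor 488 secondary; FL2-A (PI) and FL1 (BrdU) flow read-out.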

Human RPA = Human RPA (Homo sapiens, UniProt P27694); test: EMSA of RPA binding to 5'-32P-labeled 34-base ssDNA; conditions: for inhibition of RPA DNA binding in vitro (in words): EMSA
Procedure, shortened: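 Purified human RPA (25 nM) with 25 nM 5'-32P-labelled 34-base DNA in 20 µL reactions; test compound dissolved in DMSO. Bound and free DNA were resolved by electrophoretic mobility shift.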

RPA in H460 cells = test: Indirect immunofluorescence of RPA p34; format: cell-based; conditions: H460, 50 µM, 3 hours, versus vehicle
Procedure, shortened: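 H460 cells on chamber slides got test compound or vehicle for 3 h. They were fixed in 4% paraformaldehyde (25 °C, 3 min) and permeabilised in 0.2% Triton X-100 (2 min, 4 °C), then blocked in 15% FBS for 1 h. Staining: anti-RPA p34 (1:500, 1 h), Alexa Fluor-594 anti-mouse (1:300, 1 h), then 300 nM DAPI. Imaged by fluorescence microscopy; staining quantified by image analysis.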

Chain of Human RPA (P27694 whole entry): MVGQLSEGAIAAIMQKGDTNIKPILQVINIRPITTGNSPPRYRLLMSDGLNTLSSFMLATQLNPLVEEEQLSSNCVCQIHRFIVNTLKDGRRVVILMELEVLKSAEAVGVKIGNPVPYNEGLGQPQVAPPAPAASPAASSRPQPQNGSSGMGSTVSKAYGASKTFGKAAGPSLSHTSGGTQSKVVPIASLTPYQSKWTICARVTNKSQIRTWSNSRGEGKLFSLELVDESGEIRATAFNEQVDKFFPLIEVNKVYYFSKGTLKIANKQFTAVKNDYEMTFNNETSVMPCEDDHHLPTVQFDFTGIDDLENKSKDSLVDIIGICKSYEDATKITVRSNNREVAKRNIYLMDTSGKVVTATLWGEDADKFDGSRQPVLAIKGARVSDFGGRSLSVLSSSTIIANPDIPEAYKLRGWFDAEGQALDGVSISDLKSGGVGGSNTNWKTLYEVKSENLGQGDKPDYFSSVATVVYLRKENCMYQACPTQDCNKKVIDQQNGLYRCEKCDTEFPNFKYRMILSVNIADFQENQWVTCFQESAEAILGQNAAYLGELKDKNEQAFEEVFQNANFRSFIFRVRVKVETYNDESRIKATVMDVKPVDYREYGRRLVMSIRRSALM
Chain of Human RPA (P15927 whole entry partner): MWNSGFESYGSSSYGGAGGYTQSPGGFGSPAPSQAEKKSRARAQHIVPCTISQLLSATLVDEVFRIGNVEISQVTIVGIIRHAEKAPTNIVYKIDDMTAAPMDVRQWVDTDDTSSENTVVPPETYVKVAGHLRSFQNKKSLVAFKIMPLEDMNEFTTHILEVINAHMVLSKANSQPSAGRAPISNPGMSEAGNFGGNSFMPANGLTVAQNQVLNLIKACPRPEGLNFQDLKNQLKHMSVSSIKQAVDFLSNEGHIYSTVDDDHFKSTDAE
Chain of Human RPA (P35244 whole entry partner): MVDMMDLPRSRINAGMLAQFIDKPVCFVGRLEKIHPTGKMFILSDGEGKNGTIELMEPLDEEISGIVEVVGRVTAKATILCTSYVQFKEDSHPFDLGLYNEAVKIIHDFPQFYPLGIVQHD

inhibition of RPA DNA binding in vitro (in words) (Human RPA)	Structure (SMILES)	effect on XPA binding [1]	interaction with etoposide (combination index analysis) (H460 cells [2])	cytotoxic activity in PBMCs [3]	PI staining (membrane integrity) (H460 NSCLC cell line)	annexin V staining (apoptosis) (H460 NSCLC cell line)	etoposide-induced RPA foci and DNA-PKcs phosphorylation on co-treatment [4]	BrdU incorporation after release from nocodazole arrest (H460 cells [5]; H460, 100 µM, 10 µM BrdU final 2 hours)	S-phase entry after release from nocodazole G2 arrest (H460 cells [5]; H460, 100 µM, 12 hours post release)	BrdU incorporation in asynchronous cells (H460 cells [5]; H460, 3 hours treatment, BrdU final hour)	cell cycle distribution (H460 cells [5]; H460, 48 hours)	competition of RPA from pre-bound DNA (Human RPA; data not shown)	intensity of RPA staining (RPA in H460 cells)
–	CCOc1ccc2cc(C3CC(c4ccc(Br)cc4)=NN3C(=O)CCC(=O)O)c(Cl)nc2c1 (centres unmarked) [TDRL-505]	no inhibitory activity was observed	synergistic activity	minimal cytotoxic activity	concentration dependent increase	Minimal annexin V staining	slight increase	no BrdU incorporation was observed	did not enter S-phase	small but distinct differences	increase in the proportion of cells in G1-phase	unable to compete RPA away from DNA	decrease in the intensity of RPA staining
no inhibition	CCN(CC)c1ccc(C2CC(c3ccc(Br)cc3)=NN2C(=O)CCC(=O)O)cc1 (centres unmarked) [TDRL-518]	–	–	–	–	–	–	–	–	–	–	–	–
modest in vitro RPA inhibition	COc1ccc(-c2nn(-c3ccccc3)cc2C2CC(c3ccc(Br)cc3)=NN2C(=O)CCC(=O)O)cc1 (centres unmarked) [TDRL-523]	–	–	–	–	–	–	–	–	–	–	–	–
